According to ChEMBL document CHEMBL1138560, “Synthesis of amidine and amide derivatives and their evaluation for anti-inflammatory and analgesic activities” (2009):

How the values were obtained:
Rattus norvegicus = assay: Antiinflammatory activity against carrageenan-induced paw edema in Charles Foster albino rat at 50 mg/kg, po administered 30 mins before carrageenan challenge measured after 1 to 3 hrs; assay type: functional
Method in brief: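 Groups of five rats, both sexes, 120–160 g, pregnant females excluded; 30 min after oral dose, 0.20 ml of 1% fresh carrageenan in 0.9% NaCl injected into hind-paw plantar aponeurosis; paw volume by water plethysmometer before and 1–3 h after; % inhibition = [1 − Dt/Dc] × 100 versus carrageenan-only control group of five.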

Mus musculus = assay: Analgesic activity against acetic acid-induced writhes in mouse at 50 mg/kg, po administered 30 mins before acetic acid challenge measured for 60 mins; assay type: functional
Method in brief: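 Mice of both sexes, 20–30 g, non-pregnant, groups of five; oral test dose given 30 min before 0.25 ml/mouse of 0.5% acetic acid; writhes counted over the following 60 min; group mean writhes expressed as percent decrease versus untreated control group of five mice.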

SMILES	Activity (Rattus norvegicus) [%]	Activity (Mus musculus) [%]
O=C(CC1NC(=O)NC1=O)/N=c1\scc(-c2ccccc2)n1-c1ccc(Cl)cc1 (stereo unspecified)	10	0
Cc1ccccc1-n1c(-c2ccccc2)cs/c1=N\C(=N)c1ccccn1	0	50
COc1ccc(-c2cs/c(=N\C(=O)c3cc(=O)[nH]c(=O)[nH]3)n2-c2ccc([N+](=O)[O-])cc2)cc1	15	10
COc1ccccc1-n1c(-c2ccccc2)cs/c1=N\C(=N)c1ccccn1	23	–
COc1ccc(-n2c(-c3ccccc3)cs/c2=N\C(=O)c2cc(=O)[nH]c(=O)[nH]2)cc1	9	8
N=C(/N=c1\scc(-c2ccccc2)n1-c1ccccc1[N+](=O)[O-])c1ccccn1	49	–
CC(=O)Oc1ccccc1C(=O)O [ASPIRIN]	43	–
COc1ccc(-n2c(-c3ccccc3)cs/c2=N\C(=N)c2ccccn2)cc1	17	12
N=C(/N=c1\scc(-c2ccccc2)n1-c1ccc(Cl)cc1)c1ccccn1	17	12
O=C(/N=c1\scc(-c2ccccc2)n1-c1ccc(Cl)cc1)c1cc(=O)[nH]c(=O)[nH]1	2	–
N=C(/N=c1\scc(-c2ccccc2)n1-c1ccc([N+](=O)[O-])cc1)c1ccccn1	26	18
O=C(CC1NC(=O)NC1=O)/N=c1\scc(-c2ccccc2)n1-c1ccccc1[N+](=O)[O-] (stereo unspecified)	17	–
CC(=O)c1ccc(-n2c(-c3ccccc3)cs/c2=N\C(=N)c2ccccn2)cc1	20	25
O=C(CC1NC(=O)NC1=O)/N=c1\scc(-c2ccccc2)n1-c1ccc([N+](=O)[O-])cc1 (stereo unspecified)	34	–
CC(C)Cc1ccc(C(C)C(=O)O)cc1 (stereo unspecified) [IBUPROFEN]	39	50
N=C(/N=c1\scc(-c2ccc(Br)cc2)n1-c1ccc2ccccc2c1)c1ccccn1	0	40
CCOc1ccc(-c2cs/c(=N\C(=N)c3ccccn3)n2-c2ccccc2)cc1	0	50
O=C(/N=c1\scc(-c2ccccc2)n1-c1ccccc1[N+](=O)[O-])c1cc(=O)[nH]c(=O)[nH]1	25	–
CC(=O)c1ccc(-n2c(-c3ccccc3)cs/c2=N\C(=O)c2cc(=O)[nH]c(=O)[nH]2)cc1	12	8
